ChEMBL document CHEMBL1141374 (J Med Chem, 2007)
Each block holds one compound with its values, some of them ahead of it.

Key:
SK-MEL-28 = assay: Growth inhibition in SK-MEL-28 cells; assay type: functional; settings: Homo sapiens
BT-549 = assay: Growth inhibition in BT549 cells; assay type: functional; settings: Homo sapiens
MDA-MB-435 = assay: Growth inhibition in MDA-MB-435 cells; assay type: functional; settings: Homo sapiens
MCF7 = assay: Growth inhibition in MCF7 cells; assay type: functional; settings: Homo sapiens
RXF 393 = assay: Growth inhibition in RXF393 cells; assay type: functional; settings: Homo sapiens
EKVX = assay: Growth inhibition in EKVX cells; assay type: functional; settings: Homo sapiens
OVCAR-8 = assay: Growth inhibition in OVCAR8 cells; assay type: functional; settings: Homo sapiens
TK-10 = assay: Growth inhibition in TK10 cells; assay type: functional; settings: Homo sapiens
A498 = assay: Growth inhibition in A498 cells; assay type: functional; settings: Homo sapiens
NCI-H226 = assay: Growth inhibition in NCI-H226 cells; assay type: functional; settings: Homo sapiens
SK-MEL-5 = assay: Growth inhibition in SK-MEL-5 cells; assay type: functional; settings: Homo sapiens
NCI-H460 = assay: Growth inhibition in NCI-H460 cells; assay type: functional; settings: Homo sapiens
SW-620 = assay: Growth inhibition in SW620 cells; assay type: functional; settings: Homo sapiens
[1] = Growth inhibition in HCC116 cells; assay type: functional; settings: Homo sapiens
T47D = assay: Growth inhibition in T47D cells; assay type: functional; settings: Homo sapiens
K562 = assay: Growth inhibition in K562 cells; assay type: functional; settings: Homo sapiens
786-0 = assay: Growth inhibition in 786-0 cells; assay type: functional; settings: Homo sapiens
UO-31 = assay: Growth inhibition in UO31 cells; assay type: functional; settings: Homo sapiens
DU-145 = assay: Growth inhibition in DU145 cells; assay type: functional; settings: Homo sapiens
SF-295 = assay: Growth inhibition in SF295 cells; assay type: functional; settings: Homo sapiens
HCT-116 = assay: Cytotoxicity against HCT116 cell line; assay type: cell-based; settings: Homo sapiens
In short: (§1)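 Log-phase cells were diluted to 20 000–30 000 cells/mL, seeded, and left to attach overnight. They were then exposed to compounds at 10^–5–10^–12 M for 72 h at 37 °C in 5% CO2. Viable cells were measured by MTT, with absorbance read at 595 nm. Each compound ran in triplicate in at least three independent assays. IC50 came from nonlinear regression, and average values were reported.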

HOP-62 = assay: Growth inhibition in HOP62 cells; assay type: functional; settings: Homo sapiens
KM12 = assay: Growth inhibition in KM12 cells; assay type: functional; settings: Homo sapiens
CCRF-CEM = assay: Growth inhibition in CCRF-CEM cells; assay type: functional; settings: Homo sapiens
HeLa = assay: Cytotoxicity against HeLa cell line; assay type: cell-based; settings: Homo sapiens; in short: as §1
OVCAR-5 = assay: Growth inhibition in OVCAR5 cells; assay type: functional; settings: Homo sapiens
[2] = Cytotoxicity against KB-3-1 cell line; assay type: cell-based; settings: Homo sapiens; in short: as §1
OVCAR-4 = assay: Growth inhibition in OVCAR4 cells; assay type: functional; settings: Homo sapiens
SN12C = assay: Growth inhibition in SN12C cells; assay type: functional; settings: Homo sapiens
SF-539 = assay: Growth inhibition in SF539 cells; assay type: functional; settings: Homo sapiens
SK-OV-3 = assay: Growth inhibition in SKOV3 cells; assay type: functional; settings: Homo sapiens
COLO 205 = assay: Growth inhibition in COLO205 cells; assay type: functional; settings: Homo sapiens
M14 = assay: Growth inhibition in M14 cells; assay type: functional; settings: Homo sapiens
SNB-75 = assay: Growth inhibition in SNB75 cells; assay type: functional; settings: Homo sapiens
NCI-H522 = assay: Growth inhibition in NCI-H522 cells; assay type: functional; settings: Homo sapiens
[3] = Growth inhibition in HS 578T cells; assay type: functional; settings: Homo sapiens
NCI-H322M = assay: Growth inhibition in NCI-H322M cells; assay type: functional; settings: Homo sapiens
UACC-257 = assay: Growth inhibition in UACC257 cells; assay type: functional; settings: Homo sapiens
HL-60 = assay: Growth inhibition in HL60 cells; assay type: functional; settings: Homo sapiens
A549 = assay: Growth inhibition in A549 cells; assay type: functional; settings: Homo sapiens
ZR-75-1 = assay: Cytotoxicity against ZR-75-1 cell line; assay type: cell-based; settings: Homo sapiens; in short: as §1
UACC-62 = assay: Growth inhibition in UACC62 cells; assay type: functional; settings: Homo sapiens
HCC 2998 = assay: Growth inhibition in HCC2998 cells; assay type: functional; settings: Homo sapiens
[4] = Growth inhibition in MDA-MB-231/ATCC cells; assay type: functional; settings: Homo sapiens
ACHN = assay: Growth inhibition in ACHN cells; assay type: functional; settings: Homo sapiens
[5] = Cytotoxicity against P-glycoprotein-overexpressing KB-V1 cell line; assay type: cell-based; settings: Homo sapiens; in short: as §1
NCI-H23 = assay: Growth inhibition in NCI-H23 cells; assay type: functional; settings: Homo sapiens
SNB-19 = assay: Growth inhibition in SNB19 cells; assay type: functional; settings: Homo sapiens
OVCAR-3 = assay: Growth inhibition in OVCAR-3 cells; assay type: functional; settings: Homo sapiens
NCI/ADR-RES = assay: Growth inhibition in NCI/ADR-RES cells; assay type: functional; settings: Homo sapiens
HOP-92 = assay: Growth inhibition in HOP92 cells; assay type: functional; settings: Homo sapiens
LOX IMVI = assay: Growth inhibition in LOX IMVI cells; assay type: functional; settings: Homo sapiens
HT-29 = assay: Growth inhibition in HT29 cells; assay type: functional; settings: Homo sapiens
PC-3 = assay: Growth inhibition in PC3 cells; assay type: functional; settings: Homo sapiens
[6] = Growth inhibition in HCC15 cells; assay type: functional; settings: Homo sapiens
SF-268 = assay: Growth inhibition in SF268 cells; assay type: functional; settings: Homo sapiens
IGROV-1 = assay: Growth inhibition in IGROV1 cells; assay type: functional; settings: Homo sapiens
CAKI-1 = assay: Growth inhibition in CAK1-1 cells; assay type: functional; settings: Homo sapiens
U-251 = assay: Growth inhibition in U251cells; assay type: functional; settings: Homo sapiens
Tubulin = assay: Inhibition of tubulin polymerization; assay type: protein-complex assay, Homo sapiens
In short: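 Kit-based assay run per the manufacturer's instructions. Tubulin (>99% pure, 3 mg/mL) in G-PEM buffer, in a prewarmed plate with compound at 0.03–30 μM. OD340 nm read every 60 s at 37 °C for 1 h.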

Compound: COc1ccc(-n2cnnc2-c2cc(OC)c(OC)c(OC)c2)cc1F
GI50 (SK-MEL-28): 39800 nM
GI50 (BT-549): 9330 nM
GI50 (MDA-MB-435): 331 nM
GI50 (MCF7): 1000 nM
GI50 (RXF 393): 1700 nM
GI50 (EKVX): 89100 nM
GI50 (OVCAR-8): 6310 nM
GI50 (TK-10): > 100000 nM
GI50 (A498): 8130 nM
GI50 (NCI-H226): 7080 nM
GI50 (SK-MEL-5): 2570 nM
GI50 (NCI-H460): 3160 nM
GI50 (SW-620): 4070 nM
GI50 [1]: 3020 nM
GI50 (T47D): > 100000 nM
GI50 (K562): 759 nM
GI50 (786-0): 3160 nM
GI50 (UO-31): 17800 nM
GI50 (DU-145): 4790 nM
GI50 (SF-295): 1860 nM
IC50 (HCT-116): 365 nM
GI50 (HOP-62): 2040 nM
GI50 (KM12): 1450 nM
GI50 (CCRF-CEM): 2570 nM
IC50 (HeLa): 173 nM
GI50 (OVCAR-5): 5620 nM
IC50 [2]: 399 nM
GI50 (OVCAR-4): 5250 nM
GI50 (SN12C): 4680 nM
GI50 (SF-539): 3890 nM
GI50 (SK-OV-3): 8320 nM
GI50 (COLO 205): 3980 nM
GI50 (M14): 2240 nM
GI50 (SNB-75): 3020 nM
GI50 (NCI-H522): 4570 nM
GI50 [3]: 6460 nM
GI50 (NCI-H322M): 8130 nM
GI50 (UACC-257): > 100000 nM
GI50 (HL-60): 6030 nM
GI50 (A549): 12000 nM
IC50 (ZR-75-1): 367 nM
GI50 (UACC-62): 3630 nM
GI50 (HCC 2998): 631 nM
GI50 [4]: 6460 nM
GI50 (ACHN): 5620 nM
IC50 [5]: 1480 nM
GI50 (NCI-H23): 2240 nM
GI50 (SNB-19): 6310 nM
GI50 (OVCAR-3): 2090 nM
GI50 (NCI/ADR-RES): 2000 nM
GI50 (HOP-92): 5370 nM
GI50 (LOX IMVI): 5130 nM
GI50 (HT-29): 3160 nM
GI50 (PC-3): 3020 nM
GI50 [6]: 1660 nM
GI50 (SF-268): 9330 nM
GI50 (IGROV-1): 4900 nM
GI50 (CAKI-1): 2950 nM
GI50 (U-251): 5130 nM

GI50 (BT-549): 25100 nM
GI50 (MDA-MB-435): < 10 nM
GI50 (MCF7): 275 nM
GI50 (OVCAR-8): 2570 nM
GI50 (NCI-H226): 100000 nM
GI50 (SK-MEL-5): 69.2 nM
GI50 (NCI-H460): 178 nM
GI50 (SW-620): 75.9 nM
GI50 (T47D): 47.9 nM
GI50 (K562): 12.9 nM
GI50 (786-0): 398 nM
GI50 (DU-145): 1860 nM
GI50 (CCRF-CEM): 61.7 nM
GI50 (OVCAR-5): 4270 nM
GI50 (OVCAR-4): 20900 nM
IC50 (Tubulin): 4100 nM
GI50 (SK-OV-3): 347 nM
GI50 (COLO 205): 87.1 nM
GI50 (NCI-H522): 57.5 nM
GI50 (NCI-H322M): 2630 nM
GI50 (HL-60): 105 nM
GI50 (A549): 398 nM
GI50 (HCC 2998): 85.1 nM
GI50 (ACHN): 204 nM
GI50 (NCI-H23): 6760 nM
GI50 (OVCAR-3): 34.7 nM
GI50 (HT-29): 30.9 nM
GI50 (PC-3): 28.2 nM
GI50 (U-251): 151 nM
Compound: COc1cc(-c2nncn2-c2ccc(N(C)C)cc2)cc(OC)c1OC
GI50 (RXF 393): 1620 nM
GI50 (EKVX): > 100000 nM
GI50 (TK-10): 1660 nM
GI50 (A498): 490 nM
GI50 [1]: 60.3 nM
GI50 (UO-31): 955 nM
GI50 (SF-295): 37.1 nM
IC50 (HCT-116): 91.5 nM
GI50 (HOP-62): 275 nM
GI50 (KM12): 26.3 nM
IC50 (HeLa): 29.6 nM
IC50 [2]: 119 nM
GI50 (SN12C): 724 nM
GI50 (SF-539): 324 nM
GI50 (M14): 50.1 nM
GI50 (SNB-75): 107 nM
GI50 [3]: 417 nM
GI50 (UACC-257): 100000 nM
IC50 (ZR-75-1): 308 nM
GI50 (UACC-62): 95.5 nM
GI50 [4]: 1020 nM
IC50 [5]: 323 nM
GI50 (SNB-19): 204 nM
GI50 (NCI/ADR-RES): 129 nM
GI50 (HOP-92): 389 nM
GI50 (LOX IMVI): 219 nM
GI50 [6]: 60.3 nM
GI50 (SF-268): 34.7 nM
GI50 (IGROV-1): 95.5 nM
GI50 (CAKI-1): 135 nM
